Experimental data: ChEMBL document CHEMBL1944627, “[¹⁸F]GE-180: a novel fluorine-18 labelled PET tracer for imaging Translocator protein 18 kDa (TSPO)” (Bioorg Med Chem Lett, 2012)

Legend:
[1] = Ratio of drug uptake in olfactory bulb to striatum in Sprague-Dawley rat at 1 to 3 MBq, iv after 30 mins by gamma counting; details: in vivo, 0.5 h
Rattus norvegicus = assay: Biodistribution in Sprague-Dawley rat olfactory bulbs at 1 to 3 MBq, iv after 30 mins by gamma counting; type: ADME, organism-based, Olfactory bulb; details: in vivo, 0.5 h
Summary of the method: (§1)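 Tracer formulated in Dulbecco's PBS and given iv, about 1–3 MBq at 10 MBq/mL, under 4% isoflurane, to naive rats (n = 3). Animals were killed at set times after injection. Brain was dissected into regions including striatum and olfactory bulbs, and activity was counted by gamma counter. Values are % id/g, and regional ratios were taken between times or regions.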

Brain = assay: Biodistribution in Sprague-Dawley rat whole brain at 1 to 3 MBq, iv after 2 mins by gamma counting; type: ADME, organism-based; details: in vivo
Summary of the method: as §1

[2] = Metabolic stability in Sprague-Dawley rat brain assessed as compound remaining at 1 to 3 MBq, iv after 60 mins by HPLC analysis; type: ADME, organism-based; details: read-out: Stability
Summary of the method: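 Radiotracer was injected iv into rats. Brain and plasma were sampled at 10, 30 and 60 min post injection to follow metabolic fate. Brain radioactivity at 60 min is expressed as % parent tracer remaining.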

[3] = Ratio of drug uptake in striatum in Sprague-Dawley rat at 1 to 3 MBq, iv after 2 mins to drug uptake in striatum in Sprague-Dawley rat at 1 to 3 MBq, iv after 30 mins; details: in vivo
[4] = Lipophilicity, log D of the compound at pH 7.4; type: physicochemical; details: buffer
Translocator protein = Translocator protein (Rattus norvegicus, UniProt P16257); assay: Displacement of [3H]PK11195 from TSPO receptor in Wistar rat heart homogenate after 15 mins; type: tissue-based
[5] = Metabolic stability in Sprague-Dawley rat brain assessed as compound remaining at 1 to 3 MBq, iv after 30 mins by HPLC analysis; type: ADME, organism-based; details: read-out: Stability

Translocator protein, sequence (P16257 whole entry, looked up): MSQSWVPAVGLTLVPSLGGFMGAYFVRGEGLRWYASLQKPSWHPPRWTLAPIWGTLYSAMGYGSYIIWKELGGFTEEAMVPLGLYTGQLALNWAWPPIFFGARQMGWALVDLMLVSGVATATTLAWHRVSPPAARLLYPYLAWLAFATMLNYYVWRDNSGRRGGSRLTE

| Ratio [1] | Drug uptake (Rattus norvegicus) [% ID/g] | Drug uptake (Brain) [% ID/g] | remaining at 1 h [2] [%] | Ratio [3] | logD [4] | Ki (Translocator protein) [nM] | remaining at 0.5 h [5] [%] | Structure (SMILES) |
| --- | --- | --- | --- | --- | --- | --- | --- | --- |
| 2.78 | 0.25 | 0.48 | 43 | 5.11 | – | – | – | CC(C)N(C(=O)C1CCCc2c1c1ccccc1n2CC[18F])C(C)C (stereo not drawn) |
| – | – | – | – | – | 2.72 | 8.23 | – | CC(C)N(C)C(=O)C1CCCc2c1c1cc(F)ccc1n2CCF (racemic) |
| 2.78 | 0.25 | 0.33 | – | 3 | – | – | – | CCN(CC)C(=O)C1CCCc2c1c1cc(F)c(OC)cc1n2CC[18F] (stereo not drawn) |
| 3.4 | 0.34 | 0.48 | 76 | 4.3 | – | – | – | CCN(Cc1ccccc1)C(=O)C1CCCc2c1c1ccccc1n2CC[18F] (stereo not drawn) |
| – | – | – | – | – | 2.18 | 503 | – | O=C(C1CCCc2c1c1ccccc1n2CCF)N1CCCC1 (racemic) |
| 2.09 | 0.46 | 0.45 | – | 1.77 | – | – | – | CCCN(CC)C(=O)C1CCCc2c1c1ccccc1n2CC[18F] (stereo not drawn) |
| – | – | – | – | – | 2.56 | 3.1 | – | CCOc1ccc2c(c1)c1c(n2CCF)CCCC1C(=O)N(CC)CC (racemic) |
| – | 0.25 | 0.51 | 83 | – | – | – | – | O=C(C1CCCc2c1c1ccccc1n2CC[18F])N1CCCCC1 (stereo not drawn) |
| – | – | – | – | – | 2.28 | 1.7 | – | CC(C)N(C(=O)C1CCCc2c1c1ccccc1n2CCF)C(C)C (racemic) |
| – | – | – | – | – | 2.37 | 3.8 | – | CCN(CC)C(=O)C1CCCc2c1c1cc(F)ccc1n2CCF (racemic) |
| 1.42 | 0.17 | – | – | 2.16 | – | 0.67 | 95 | CCN(CC)C(=O)C1Sc2ccccc2-c2c1c1ccccc1n2CCF (stereo not drawn) |
| – | – | – | – | – | – | 0.38 | – | CCCN(CC)C(=O)C1CCCc2c1c1ccccc1n2CCF (racemic) |
| – | – | – | – | – | 1.7 | 502 | – | CN(C)C(=O)C1CCCc2c1c1ccccc1n2CCF (racemic) |
| 2.5 | 0.25 | 0.39 | – | 3.5 | – | – | – | CCCN(C)C(=O)C1CCCc2c1c1ccccc1n2CC[18F] (stereo not drawn) |
| – | – | – | – | – | 2.41 | 5.5 | – | CCN(CC)C(=O)C1CCCc2c1c1ccc(OC)cc1n2CCF (racemic) |
| – | – | – | – | – | 2.42 | 1.3 | – | CN(Cc1ccccc1)C(=O)C1CCCc2c1c1ccccc1n2CCF (racemic) |
| 2.5 | 0.25 | 0.33 | – | 3 | – | – | – | CCOc1ccc2c(c1)c1c(n2CC[18F])CCCC1C(=O)N(CC)CC (stereo not drawn) |
| – | – | – | – | – | 2.13 | 0.7 | – | CCCCCCN(CCCCCC)C(=O)C1CCCc2c1c1ccccc1n2CCF (racemic) |
| – | 0.23 | 0.53 | – | – | – | – | – | CCN(CC)C(=O)[C@@H]1CCCc2c1c1c(OC)cccc1n2CC[18F] |
| 4.33 | 0.39 | 0.36 | – | 4 | – | – | – | CCN(CC)C(=O)C1CCCc2c1c1ccc(OC)cc1n2CC[18F] (stereo not drawn) |
| – | 0.21 | 0.28 | 100 | – | – | – | – | CCC(C)N([11CH3])C(=O)c1cc2ccccc2c(-c2ccccc2Cl)n1 (stereo not drawn) |
| – | – | – | – | – | 1.95 | 4.34 | – | CCN(CC)C(=O)C1CCCc2c1c1c(OC)cc(OC)cc1n2CCF (racemic) |
| 3.88 | 0.31 | 0.39 | 76 | 4.25 | – | – | – | CCN(CC)C(=O)C1CCCc2c1c1cc(OC)ccc1n2CC[18F] (stereo not drawn) |
| 3.5 | 0.21 | 0.29 | – | 4.17 | – | – | – | CCN(CC)C(=O)C1CCCc2c1c1cc(OC)c(F)cc1n2CC[18F] (stereo not drawn) |
| 2.2 | 0.4 | 0.49 | – | 2.39 | – | – | – | CCCN(CCC)C(=O)C1CCCc2c1c1ccccc1n2CC[18F] (stereo not drawn) |
| – | – | – | – | – | – | 1.05 | – | CCN(CC)C(=O)C1CCCc2c1c1ccc(F)cc1n2CCF (racemic) |

| Ratio [1] | Drug uptake (Rattus norvegicus) [% ID/g] | Drug uptake (Brain) [% ID/g] | remaining at 1 h [2] [%] | Ratio [3] | logD [4] | Ki (Translocator protein) [nM] | remaining at 0.5 h [5] [%] | Structure (SMILES) |
| --- | --- | --- | --- | --- | --- | --- | --- | --- |
| – | – | – | – | – | 2.08 | 3.1 | – | CCN(CC)C(=O)C1CCCc2c1c1cc(F)c(OC)cc1n2CCF (racemic) |
| – | – | – | – | – | 1.7 | 135 | – | CCN(CC)C(=O)C1CCCc2c1c1cc(O)ccc1n2CCF (racemic) |
| – | – | – | – | – | 2.35 | 4.4 | – | O=C(C1CCCc2c1c1ccccc1n2CCF)N1CCCCCC1 (racemic) |
| – | 0.36 | 0.52 | 90 | – | – | – | – | CCN(CC)C(=O)C1CCCc2c1c1c(OC)cccc1n2CC[18F] (racemic) |
| – | 0.45 | 0.53 | 94 | – | – | – | – | CCN(CC)C(=O)[C@H]1CCCc2c1c1c(OC)cccc1n2CC[18F] |
| – | – | – | – | – | 2.71 | 1.9 | – | CCN(CC)C(=O)C1CCCc2c1c1cc(OC)ccc1n2CCF (racemic) |
| – | – | – | – | – | 1.99 | 2.2 | – | CCCN(C)C(=O)C1CCCc2c1c1ccccc1n2CCF (racemic) |
| – | – | – | – | – | 2.2 | 4 | – | CC(C)N(C)C(=O)C1CCCc2c1c1ccccc1n2CCF (racemic) |
| – | 0.51 | 0.5 | 93 | – | – | – | – | CCN(CC)C(=O)C1CCCc2c1c1c(F)cccc1n2CC[18F] (stereo not drawn) |
| – | – | – | – | – | 1.53 | 607 | – | O=C(C1CCCc2c1c1ccccc1n2CCF)N1CCOCC1 (racemic) |
| – | – | – | – | – | 2.95 | 2.4 | – | CCN(CC)C(=O)C1CCCc2c1c1c(OC)cccc1n2CCF (racemic) |
| 1.11 | 0.1 | 0.06 | – | 0.44 | – | – | – | CCCCCCN(CCCCCC)C(=O)C1CCCc2c1c1ccccc1n2CC[18F] (stereo not drawn) |
| 1.92 | 0.48 | 0.52 | – | 1.8 | – | – | – | CCN(CC)C(=O)C1CCCc2c1c1ccc(F)cc1n2CC[18F] (stereo not drawn) |
| – | 0.12 | 0.34 | – | – | – | – | – | O=C(C1CCCc2c1c1ccccc1n2CC[18F])N1CCCC1 (stereo not drawn) |
| – | – | – | – | – | 2.98 | 0.7 | – | CCCN(CCC)C(=O)C1CCCc2c1c1ccccc1n2CCF (racemic) |
| – | – | – | – | – | 2.78 | 5.4 | – | CCN(CC)C(=O)C1CCCc2c1c1ccccc1n2CCF (racemic) |
| 3.25 | 0.39 | 0.53 | 62 | 4.08 | – | – | – | CCN(CC)C(=O)C1CCCc2c1c1ccccc1n2CC[18F] (stereo not drawn) |
| – | – | – | – | – | 3.1 | 1.45 | – | CN(Cc1ccccc1)C(=O)C1CCCc2c1c1cc(F)ccc1n2CCF (racemic) |
| – | – | – | – | – | 2.84 | 0.73 | – | CCN(Cc1ccccc1)C(=O)C1CCCc2c1c1ccccc1n2CCF (racemic) |
| – | – | – | – | – | 2.47 | 28.6 | – | O=C(NCc1ccccc1)C1CCCc2c1c1ccccc1n2CCF (racemic) |
| – | – | – | – | – | 2.53 | 18.3 | – | O=C(C1CCCc2c1c1ccccc1n2CCF)N1CCCCC1 (racemic) |
| 3.4 | 0.34 | 0.55 | 81 | 4.7 | – | – | – | CN(Cc1ccccc1)C(=O)C1CCCc2c1c1ccccc1n2CC[18F] (stereo not drawn) |
| 3.18 | 0.35 | 0.53 | 74 | 4.54 | – | – | – | CC(C)N(C)C(=O)C1CCCc2c1c1ccccc1n2CC[18F] (stereo not drawn) |
| – | 0.41 | 0.56 | 84 | – | – | – | – | CCN(CC)C(=O)C1CCCc2c1c1cc(F)ccc1n2CC[18F] (stereo not drawn) |
| – | – | – | – | – | 2.38 | 1.5 | – | CCN(CC)C(=O)C1CCCc2c1c1cc(OC)c(F)cc1n2CCF (racemic) |
| 4.13 | 0.33 | 0.45 | 79 | 5.38 | – | – | – | O=C(C1CCCc2c1c1ccccc1n2CC[18F])N1CCCCCC1 (stereo not drawn) |

| Structure (SMILES) | Ratio [1] | Drug uptake (Rattus norvegicus) [% ID/g] | Drug uptake (Brain) [% ID/g] | remaining at 1 h [2] [%] | Ratio [3] | logD [4] | Ki (Translocator protein) [nM] | remaining at 0.5 h [5] [%] |
| --- | --- | --- | --- | --- | --- | --- | --- | --- |
| COc1ccc(OC)c(CN(C(=O)C[18F])c2ccccc2Oc2ccccc2)c1 | – | 0.49 | 0.74 | – | – | – | – | – |
| COc1ccc(OC)c(CN(C(=O)CF)c2ccccc2Oc2ccccc2)c1 | – | – | – | 91 | – | – | – | – |
